# Measurements from PMC7312786 (Biochemistry, 2018).
# Where “and” joins values, the source holds several entries; their conditions need not be identical. Equal values may be shown once.
# Columns and labels:
# hpol η [1] = target: T1, hpol η (Homo sapiens, UniProt Q9Y253); experiment: Fluorescence-based DNA polymerase activity assay, hpol η; assay type: biochemical; settings: 20 μM PNR-7-02; mean (±SD), three experiments
# T1 sequence (Q9Y253 1-437): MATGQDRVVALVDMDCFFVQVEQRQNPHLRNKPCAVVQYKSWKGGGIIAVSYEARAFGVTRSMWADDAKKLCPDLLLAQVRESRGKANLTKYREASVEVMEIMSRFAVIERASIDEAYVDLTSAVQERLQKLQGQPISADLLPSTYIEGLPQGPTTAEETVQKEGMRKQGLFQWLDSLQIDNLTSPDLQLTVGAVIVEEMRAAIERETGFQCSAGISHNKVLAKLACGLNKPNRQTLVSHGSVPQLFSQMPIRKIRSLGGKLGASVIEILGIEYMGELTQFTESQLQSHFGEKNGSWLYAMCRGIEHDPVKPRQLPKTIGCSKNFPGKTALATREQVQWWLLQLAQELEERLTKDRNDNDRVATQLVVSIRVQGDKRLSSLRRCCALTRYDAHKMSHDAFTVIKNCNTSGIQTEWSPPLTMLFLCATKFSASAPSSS
# hpol θ = target: T2, hpol θ (Homo sapiens, UniProt O75417); experiment: Fluorescence-based pol activity assay, hpol θ; assay type: biochemical; settings: 20 μM PNR-7-02; mean (±SD)
# T2 sequence (O75417 1792-2590): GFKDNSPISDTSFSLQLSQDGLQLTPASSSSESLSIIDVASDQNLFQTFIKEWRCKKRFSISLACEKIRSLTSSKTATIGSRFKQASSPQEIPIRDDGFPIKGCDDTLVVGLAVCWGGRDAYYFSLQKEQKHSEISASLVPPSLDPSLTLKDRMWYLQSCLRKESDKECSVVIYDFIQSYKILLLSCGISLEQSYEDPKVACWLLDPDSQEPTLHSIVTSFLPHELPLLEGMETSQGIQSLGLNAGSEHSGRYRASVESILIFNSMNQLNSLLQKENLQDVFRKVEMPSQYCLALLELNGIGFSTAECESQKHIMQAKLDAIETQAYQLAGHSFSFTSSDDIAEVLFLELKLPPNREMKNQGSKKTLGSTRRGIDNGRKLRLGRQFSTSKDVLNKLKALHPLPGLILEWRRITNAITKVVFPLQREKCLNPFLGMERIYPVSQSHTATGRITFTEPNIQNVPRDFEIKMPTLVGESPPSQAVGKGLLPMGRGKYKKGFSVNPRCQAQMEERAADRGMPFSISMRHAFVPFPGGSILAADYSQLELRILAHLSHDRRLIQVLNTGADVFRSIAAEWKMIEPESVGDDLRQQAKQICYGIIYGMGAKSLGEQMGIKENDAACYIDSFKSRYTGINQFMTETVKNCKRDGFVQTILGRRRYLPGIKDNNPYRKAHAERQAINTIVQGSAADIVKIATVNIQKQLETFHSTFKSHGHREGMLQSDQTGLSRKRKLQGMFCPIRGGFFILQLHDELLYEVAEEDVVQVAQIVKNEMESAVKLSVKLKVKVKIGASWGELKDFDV
# TbPol I = TbPol I (Mycobacterium tuberculosis, UniProt P9WNU5); experiment: Fluorescence-based pol activity assay, Tb Pol I; assay type: biochemical; settings: 20 μM PNR-7-02; mean (±SD)
# Chain of TbPol I (P9WNU5 whole entry): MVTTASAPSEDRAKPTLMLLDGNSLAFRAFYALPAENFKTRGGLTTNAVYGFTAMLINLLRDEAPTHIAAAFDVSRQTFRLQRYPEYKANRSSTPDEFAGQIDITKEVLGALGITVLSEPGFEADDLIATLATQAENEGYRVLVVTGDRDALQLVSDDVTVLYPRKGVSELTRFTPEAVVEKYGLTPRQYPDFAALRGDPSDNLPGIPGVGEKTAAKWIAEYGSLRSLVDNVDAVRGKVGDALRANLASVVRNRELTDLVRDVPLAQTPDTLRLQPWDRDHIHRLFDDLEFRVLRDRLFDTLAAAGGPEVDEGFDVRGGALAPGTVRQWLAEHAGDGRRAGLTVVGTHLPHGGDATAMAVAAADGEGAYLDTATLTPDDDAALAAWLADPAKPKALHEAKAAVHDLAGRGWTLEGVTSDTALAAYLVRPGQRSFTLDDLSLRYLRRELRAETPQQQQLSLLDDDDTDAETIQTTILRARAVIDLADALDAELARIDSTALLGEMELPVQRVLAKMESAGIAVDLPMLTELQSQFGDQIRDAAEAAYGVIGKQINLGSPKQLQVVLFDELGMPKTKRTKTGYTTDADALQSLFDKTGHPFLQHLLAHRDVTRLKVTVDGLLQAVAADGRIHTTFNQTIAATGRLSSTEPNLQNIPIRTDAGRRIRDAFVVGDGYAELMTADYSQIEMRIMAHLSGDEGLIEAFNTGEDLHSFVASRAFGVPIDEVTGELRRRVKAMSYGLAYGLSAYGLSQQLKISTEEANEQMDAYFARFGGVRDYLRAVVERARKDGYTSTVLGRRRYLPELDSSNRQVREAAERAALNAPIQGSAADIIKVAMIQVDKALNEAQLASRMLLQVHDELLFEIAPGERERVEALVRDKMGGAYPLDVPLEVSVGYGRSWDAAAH
# [2] = target: T3, hpol η binding to primer–template DNA (Homo sapiens, UniProt Q9Y253); experiment: Fluorescence anisotropy DNA binding assay; settings: 1–12 μM inhibitor, also above the IC50
# T3 sequence (Q9Y253 1-437): T1 sequence (Q9Y253 1-437)
# hpol η [3] = target: T1, hpol η; experiment: Steady-state kinetic analysis of hpol η activity; assay type: biochemical
# hpol η [4] = target: T1, hpol η; experiment: HPG labeling / MS protein footprinting of hpol η; assay type: binding; settings: 20 and 100 μM PNR-7-02
# How it was run: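 Protein footprinting: hpol η (10 μM) preincubated 10 min at 37 °C with 20 μM (1:2) or 100 μM (1:10) test compound in 50 mM HEPES pH 7.8, 10 mM MgCl₂, 10% DMSO. Then 500 μM HPG for 60 min at 37 °C in the dark; quenched with 200 mM arginine. SDS-PAGE, then MS. Modified arginine taken as fraction of total per residue, normalized to the HPG-alone sample.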
# [5] = system: HAP-1 cells (hpol η-proficient, parental); experiment: Cell viability; assay type: cell-based, human; settings: for Combination index (CI) with CDDP: Chou–Talalay
# How it was run: (§1)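 HAP-1 parental or CRISPR hpol η-null cells in IMDM with 10% FBS and 1% antibiotic/antimycotic, passage 8–10, seeded 5000 cells/well. Next day: CDDP 0–100 μM alone or with 0.1 or 1 μM test compound, 48 h. Cells washed twice in DPBS, then 2 μM Calcein-AM for 30 min at 25 °C; fluorescence ex 490/em 520 nm. Viability as % of untreated. […] Combination index by Chou–Talalay.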
# [6] = system: hpol η-deficient HAP-1 cells; experiment: Cell viability; assay type: cell-based, human
# How it was run: as §1
# OVCAR3 cells = experiment: Combined treatment of OVCAR3 cells with CDDP and PNR-7-02; assay type: cell-based, human
# [7] = system: γH2AX in hpol η-deficient HAP-1 cells; experiment: γH2AX immunoblotting, hpol η-deficient HAP-1 cells; assay type: cell-based, human
# How it was run: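 HAP-1 cells treated with DMSO or 0.5 μM CDDP combined with 0.1 or 1 μM test compound. Pellets lysed at 4 °C in HEPES pH 7.5/Triton X-100 buffer with phosphatase and protease inhibitors. 30–40 μg protein run on 4–20% SDS-PAGE, transferred to nitrocellulose. Probed with anti-γH2AX (S139) 1:1500 and HRP anti-rabbit 1:4000; β-actin loading control; chemiluminescence. Bands normalized to β-actin, relative to DMSO; three biological replicates; t test.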
structure (smiles),measurement,setting,value
"O=C1NC(=S)NC(=O)C1=Cc1cn(Cc2ccc3ccccc3c2)c2ccc(Cl)cc12 [PNR-7-02, 5-((5-chloro-1-(naphthalen-2-ylmethyl)-1H-indol-3-yl)methylene)-2-thioxodihydropyrimidine-4,6-(1H,5H)-dione]","Pol activity relative to DMSO control, hpol η",hpol η [1],4.4 (±3.8) % and < 5%
same,"Pol activity relative to DMSO control, hpol θ",hpol θ,86 (±1) %
same,"Pol activity relative to DMSO control, TbPol I",TbPol I,93 (±2) %
same,"Change in Kd,DNA for hpol η binding to DNA",[2],less than 20%
same,"Effect on KM,dTTP of hpol η",hpol η [3]; 0–9 μM PNR-7-02,nonlinear increase
same,Effect on kcat of hpol η,hpol η [3]; PNR-7-02 near or below the IC50,no change
same,HPG modification of Arg351 of hpol η,hpol η [4],completely abrogated
same,"Combination index values with CDDP, hpol η-proficient cells (summary)",[5]; hpol η-proficient cells co-treated with PNR-7-02,0.4–0.6
same,Combination index (CI) with CDDP,"[5]; parental HAP-1, 0.1 μM PNR-7-02",0.47
same,Combination index (CI) with CDDP,"[5]; parental HAP-1, 1 μM PNR-7-02",0.59
same,Decrease of CDDP EC50 on co-treatment with PNR-7-02,"[5]; parental HAP-1, both concentrations of inhibitor (0.1 and 1 μM)",> 2 fold
same,EC50,"[5]; read-out: EC50, cell viability, PNR-7-02 alone, hpol η-proficient parental HAP-1, 48 h",4.6 µM
same,Effect of adding PNR-7-02 on toxicity of CDDP,[6]; hpol η-deficient cells,does not have a notable effect
same,Combination index with CDDP,"[6]; hpol η-deficient cells, 0.1 μM PNR-7-02",1.02
same,Combination index with CDDP,"[6]; hpol η-deficient cells, 1 μM PNR-7-02",0.90
same,EC50,"[6]; read-out: EC50, cell viability, PNR-7-02 alone, hpol η-deficient HAP-1, 48 h",5.6 µM
same,Combination index (CI) with CDDP,OVCAR3 cells,0.4
same,"μH2AX, combination treatment versus CDDP alone",[7]; CDDP + PNR-7-02,did not increase
same,μH2AX formation,[7]; PNR-7-02 alone,did not change
